# This is a sample that favours compounds with a hit; in the whole collection about 2.1% have one here.
# EP2 mod: modulators of human EP2 prostaglandin E2 receptor; P43116; EP2-expressing cells, cAMP HTRF FRET, PGE2 co-stimulation; induction, % at 25 µM; actives 0.83% (n = 260,000); AID 940;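 active = compounds whose cAMP rise, as percent of the full-agonist control response, exceeds 60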;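 note: rat C6 glioma line stably carrying human EP2 under a CMV promoter; the protocol text gives 20 µM as final concentration; 100% = response of wells given 1 µM PGE2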
# hK5 inh: kallikrein 5 (human) inhibition; AID 873; actives 0.59% (n = 210,000); recombinant hK5, fluorogenic AMC substrate cleavage; Q9Y337; inhibition, % at 5 µM;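 active = inhibition of 40% or more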;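 note: 0% = enzyme controls without compound and 100% = no-enzyme blanks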
# FXIIa inh: factor XIIa (human) inhibition | purified FXIIa, Boc-QGR-AMC fluorogenic substrate, 2 h | actives 0.3% (n = 220,000) | inhibition, % at 5 µM | AID 800 | P00748; in the data active = inhibition above about 40%;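 note: 0% = enzyme with no compound and 100% = blank without enzyme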
# Target sequence (P00748 20-372 limits assumed): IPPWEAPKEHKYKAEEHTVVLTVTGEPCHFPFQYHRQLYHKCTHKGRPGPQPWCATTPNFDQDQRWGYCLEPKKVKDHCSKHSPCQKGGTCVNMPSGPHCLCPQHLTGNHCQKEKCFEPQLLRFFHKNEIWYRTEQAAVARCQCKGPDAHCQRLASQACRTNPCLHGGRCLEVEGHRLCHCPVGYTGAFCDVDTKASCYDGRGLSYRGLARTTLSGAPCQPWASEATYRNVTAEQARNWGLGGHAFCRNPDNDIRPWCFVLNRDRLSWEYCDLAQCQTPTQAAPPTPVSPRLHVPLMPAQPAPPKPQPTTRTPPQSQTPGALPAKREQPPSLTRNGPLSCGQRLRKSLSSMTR
# Target sequence (P00748 373-615 limits assumed): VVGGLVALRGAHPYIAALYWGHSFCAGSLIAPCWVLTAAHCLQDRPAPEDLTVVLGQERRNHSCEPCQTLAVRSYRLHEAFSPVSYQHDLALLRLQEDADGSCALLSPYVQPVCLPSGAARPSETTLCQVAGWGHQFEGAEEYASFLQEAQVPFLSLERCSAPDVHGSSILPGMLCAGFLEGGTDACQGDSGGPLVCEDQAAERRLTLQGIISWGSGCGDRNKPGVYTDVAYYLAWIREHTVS
# EP2 antag: blocks the human prostaglandin E2 receptor EP2 | actives 0.52% (n = 260,000) | C6 glioma cells expressing human EP2, cAMP TR-FRET; cells stimulated with saturating PGE2 | inhibition, % at 25 µM | P43116 | AID 1422;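 active = percent inhibition above 40 after rounding to a whole number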;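 note: rat C6 glioma host cells with rolipram phosphodiesterase inhibitor present; the protocol text gives 20 µM as final concentration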
# Thrombin inh: blocks human thrombin protease activity; P00734; alpha-thrombin, Boc-VPR-AMC fluorogenic substrate cleavage; inhibition, % at 5 µM; actives 0.26% (n = 220,000);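 active = inhibition at or above 40%; inactive = inhibition below 40%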;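 note: 0% = enzyme with no compound and 100% = wells without enzyme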
#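 Material: human alpha-thrombin protein; Also added: Boc-VPR-AMC substrate, 15 µM final; Timing: enzyme reaction carried out at room temperature; Signal: fluorescence, ex 355 nm, em 460 nm; Measure: % inhibition of thrombin; Controls: enzyme without compound as high, wells lacking enzyme as low.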
# FXIa inh: blocks human coagulation factor XIa protease activity; purified FXIa, Boc-Glu-Ala-Arg-AMC fluorogenic substrate; actives 0.14% (n = 220,000); P03951; inhibition, % at 5 µM;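 active = inhibition of at least 40%; inactive = inhibition below 40%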;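 note: fluorescence of freed AMC excited at 355 nm; 0% = enzyme without compound and 100% = no enzyme blank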
# An asterisk follows results filed as active; . = no result shown; ! = not confirmed by another sample.
SMILES,EP2 mod,hK5 inh,FXIIa inh,EP2 antag,Thrombin inh,FXIa inh
COC(=O)c1ccc(C)c(N(CCO)CCO)c1,22,57*,10,5,24,4
CCOC(=O)C1CCN(Cc2nc(-c3ccc(OC)c(OC)c3)no2)CC1,-11,-9,8,11,-7,-6
Nc1cc2c(nc3c4ccccc4c(N)cc3[n+]2-c2cccc3ccccc23)c2ccccc12 (tested in a mixture with another compound),-9,.,.,54*,.,.
CN(C)c1ccc(C(=O)N2CCC[C@@H]([C@@H](O)c3ccc(F)cc3)C2)cc1,-82,.,.,8,.,.
CNc1oc(-c2ccc(C)cc2)nc1P(=O)(c1ccccc1)c1ccccc1,61*,-14,8,8,4,6
O=c1[nH]c(N2CCCC2)nc2c1CCN(Cc1ccc(F)cc1)C2,-31,.,.,.,.,.
Cc1ccc2ncccc2c1[N+](=O)[O-],6,-1,6,7,0,1
CCc1ccc(OCC(=O)Nc2nc3ccc(NC(C)=O)cc3s2)cc1,-60,.,.,10,.,.
Cc1cc2cc(CN(Cc3ccccc3)Cc3nnnn3C3CCCC3)c(=O)[nH]c2cc1C,71*,.,.,14,.,.
O=C(CNC(=O)c1ccc(N2C(=O)c3ccccc3C2=O)cc1)OCC(=O)c1ccccc1,40,-19,3,6,-9,8
CCOC(=O)c1c(NC(=O)CSc2nnc(-c3cccnc3)o2)sc(C(C)=O)c1C,-6,48*,19,11,18,1
Cc1[nH]c(=O)[nH]c(=O)c1/C=N/NC(=O)[C@H](CC(C)C)NC(=O)OC(C)(C)C,12,-20,7,.,2,-3
Cc1cc2c(c(=O)o1)C(c1cccc(C(F)(F)F)c1)C(C(=O)OC(C)C)=C(N)O2 (stereo not given),35,.,.,17,.,.
CC(=O)Nc1ccc(C(=O)CSc2nc3sc4c(c3c(=O)[nH]2)CCCC4)cc1,-53,.,.,26,.,.
COCCCn1c(=O)/c(=C\c2ccccc2OC(F)F)s/c1=C(/C#N)C(=O)NC(C)C,10,-3,11,5,-9,6
CCOC(=O)C1CCCN(C2CC(=O)N(c3ccc(C)cc3)C2=O)C1 (stereo not given),-8,40*,19,10,12,12
COc1cccc2c1OC1(C)CC2NC(=O)N1Cc1ccccc1 (stereo not given),11,-12,6,8,2,-2
Cn1nnnc1SCC(=O)N1CCc2ccccc2C1,13,59*,35,10,25,11
CC(=O)[C@H]1CCC2C3CC=C4C[C@@H](O)CC[C@]4(C)C3CC[C@@]21C (stereo not given in full),10,.,.,11,.,.
COc1cccc(CNc2ccc(S(N)(=O)=O)cc2)c1OC,-8,31,107*,.,18,6
CCc1cc2ccc(OC)cc2nc1SCC(=O)Nc1ccccc1C,80*,.,.,14,.,.
CCC1C(=NO)C(CC)C(c2ccccc2)NC1c1ccccc1 (stereo not given),63*,16,28,0,11,19
COc1ccc(-c2c[n+]3c4n2CCCCC4=C(c2ccccc2)C3)cc1,-15,-143,-2,13,58*,-3
Cc1cccc2cc(C(c3nnnn3Cc3ccccc3)N3CCc4ccccc43)c(=O)[nH]c12 (stereo not given),95*,.,.,7,.,.
O=C(COC(=O)c1cc(Br)ccc1O)Nc1cc(S(=O)(=O)N2CCCC2)ccc1Cl,-5,-19,1,12,45*,-8
SMILES,EP2 mod,hK5 inh,FXIIa inh,EP2 antag,Thrombin inh,FXIa inh
CCc1ccc(C(=O)COC(=O)CNC(=O)c2ccc(N3C(=O)c4ccccc4C3=O)cc2)cc1,-8,44*,27,5,4,4
COc1ccc(C2=[N+](C)CCn3cccc32)c(OC)c1,-8,35,69*,8,25,5
CC(=O)N1N=C(c2cccs2)CC1c1ccc(C)o1 (stereo not given),0,-14,1,10,-1,9
Oc1ccc([C@H]2Oc3cc(O)cc(O)c3C[C@H]2O)cc1,11,.,.,9,.,.
Cc1ccc(C2(O)CCN(Cc3ccc4ncccc4c3)CC2)cc1,-53,.,.,4,.,.
COCCNC(=O)Cn1cc(CN2CCC(N3CCOCC3)CC2)c2ccccc21,-11,.,.,4,.,.
COc1ccc(CN2CCc3c(nc(N4CCCCC4C)[nH]c3=O)C2)cc1O (stereo not given),-47,.,.,11,.,.
O=C(Nc1ccccc1O)c1ccc(Br)o1,-57,.,.,7,.,.
CCOC(=O)c1c(-c2ccc(OCC)cc2)csc1NC(C)=O,64*,.,.,8,.,.
O=C(CC1NC(=O)c2ccccc21)NC1(c2ccc(F)cc2)CCCC1 (stereo not given),-22,.,.,8,.,.
CC1CC2(CCCCC2)Nc2c1ccc1ccccc21 (stereo not given),63*,-18,-7,16,-7,-5
Cc1cccc(-n2c(-c3ccco3)nn(CC(=O)N3CCCCC3)c2=O)n1,-12,.,.,.,.,.
O=c1oc(-c2ccccc2NS(=O)(=O)c2ccc3ccccc3c2)nc2ccccc12,3,59*,11,7,28,14
Oc1ccc(-c2cccc(-c3ccc(O)cc3)n2)cc1,-29,47*,-2,12,-6,-9
CC(NCCN(C)C)C(=O)N1CCc2ccccc21 (stereo not given),-21,.,.,12,.,.
CCN1CCN(c2ccc(NC(=O)c3ccc([N+](=O)[O-])o3)cc2)CC1,-137,.,.,95*,.,.
COc1ccc(-n2c(SCC(=O)N3CCCC3)nnc2-c2ccccn2)cc1,-29,.,.,13,.,.
Cc1cccc(Nc2nc(N)c([N+](=O)[O-])c(NCc3ccco3)n2)c1,62*,-13,6,2,-7,3
Fc1ccc(-c2csc3ncnc(N4CCc5ccccc5C4)c23)cc1,64*,-12,13,6,-3,4
C=C(C)Cn1c(N2CCN(CCO)CC2)nc2c1c(=O)n(C)c(=O)n2C,11,.,.,12,.,.
COc1ccc(S(=O)(=O)N2CCSC2)cc1C,6,-8,6,8,-11,-5
COC(/C=C/Nc1ccc(Br)cc1)=C(C#N)C#N,5,49*,17,.,38,2
CC1CCN(Cc2nnnn2C2CCCC2)CC1,-9,.,.,5,.,.
CC(=O)N1CCN(c2ccc(NC(=O)COc3ccc(C)cc3C)cc2)CC1,22,.,.,19,.,.
C=CCn1c2ccccc2c2nnc(SCC(=O)OCC(=O)Nc3cccc4ccccc34)nc21,-15,.,.,14,.,.
SMILES,EP2 mod,hK5 inh,FXIIa inh,EP2 antag,Thrombin inh,FXIa inh
C=CCc1cc(CN2CCC(C(=O)c3cccnc3)CC2)cc(OC)c1OC,72*,.,.,8,.,.
O=C1c2cccc(O)c2C(=O)c2c(O[C@@H]3O[C@H](CO)[C@@H](O)[C@H](O)[C@H]3O)cccc21,-17,.,.,52*,.,.
O=C1c2ccccc2NC(c2ccc(Cl)cc2Cl)N1Cc1ccccc1 (stereo not given),61*,-32,16,9,-2,2
Oc1ccc(-c2nccc(-c3ccc(Cl)cc3)n2)cc1,-14,-6,7,8,2,-5
COc1ccccc1CN(Cc1cc2cc(C)ccc2[nH]c1=O)Cc1nnnn1C1CCCC1,65*,.,.,6,.,.
O=C(NNc1c(Cl)cc(Cl)cc1Cl)c1n[nH]c(=O)c2ccccc12,22,36,74*,9,28,21
CC(C)c1ccc(O)c(NC(=S)NC(=O)c2cccnc2)c1,-36,.,41*,4,3,20
Cc1ccc(NC(=O)CN(c2ccccc2)S(=O)(=O)N(C)C)cc1C,6,43*,20,8,28,9
CC(=O)Nc1cccc(/C(C)=N/NC(=S)NC(C)C)c1,-9,-5,2,2,-5,-4

# Compound activity deposited in PubChem BioAssay by several laboratories.
